Test results reported in publication PMC2943143 (Biochemical pharmacology, 2010).
“Also recorded” adds a separate entry of the source.

Legend:
rat pol β = rat pol β (Rattus norvegicus, UniProt P06766); assay: Pol assay, rat pol β; assay type: biochemical; conditions: for Ki: pol β, Dixon plot
Procedure, shortened: (§1)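 Test compound was dissolved in DMSO and sonicated 30 s. It was preincubated with enzyme (0.05 unit final) in 50 mM Tris-HCl pH 7.5, 1 mM DTT, 50% glycerol and 0.1 mM EDTA at 0 °C for 10 min. This was added to each enzyme's standard reaction mix with poly(dA)/oligo(dT)18 (A/T = 2/1) template-primer and dTTP substrate, then incubated at 37 °C for 60 min. Activity is given as % of inhibitor-free control.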

human pol γ = human pol γ (Homo sapiens, UniProt P54098); assay: Pol assay, human pol γ; assay type: biochemical; conditions: 100 and 1,000 nM PGG, Fig. 1C; compared with B- and Y-family pols
Chain of human pol γ (P54098 whole entry): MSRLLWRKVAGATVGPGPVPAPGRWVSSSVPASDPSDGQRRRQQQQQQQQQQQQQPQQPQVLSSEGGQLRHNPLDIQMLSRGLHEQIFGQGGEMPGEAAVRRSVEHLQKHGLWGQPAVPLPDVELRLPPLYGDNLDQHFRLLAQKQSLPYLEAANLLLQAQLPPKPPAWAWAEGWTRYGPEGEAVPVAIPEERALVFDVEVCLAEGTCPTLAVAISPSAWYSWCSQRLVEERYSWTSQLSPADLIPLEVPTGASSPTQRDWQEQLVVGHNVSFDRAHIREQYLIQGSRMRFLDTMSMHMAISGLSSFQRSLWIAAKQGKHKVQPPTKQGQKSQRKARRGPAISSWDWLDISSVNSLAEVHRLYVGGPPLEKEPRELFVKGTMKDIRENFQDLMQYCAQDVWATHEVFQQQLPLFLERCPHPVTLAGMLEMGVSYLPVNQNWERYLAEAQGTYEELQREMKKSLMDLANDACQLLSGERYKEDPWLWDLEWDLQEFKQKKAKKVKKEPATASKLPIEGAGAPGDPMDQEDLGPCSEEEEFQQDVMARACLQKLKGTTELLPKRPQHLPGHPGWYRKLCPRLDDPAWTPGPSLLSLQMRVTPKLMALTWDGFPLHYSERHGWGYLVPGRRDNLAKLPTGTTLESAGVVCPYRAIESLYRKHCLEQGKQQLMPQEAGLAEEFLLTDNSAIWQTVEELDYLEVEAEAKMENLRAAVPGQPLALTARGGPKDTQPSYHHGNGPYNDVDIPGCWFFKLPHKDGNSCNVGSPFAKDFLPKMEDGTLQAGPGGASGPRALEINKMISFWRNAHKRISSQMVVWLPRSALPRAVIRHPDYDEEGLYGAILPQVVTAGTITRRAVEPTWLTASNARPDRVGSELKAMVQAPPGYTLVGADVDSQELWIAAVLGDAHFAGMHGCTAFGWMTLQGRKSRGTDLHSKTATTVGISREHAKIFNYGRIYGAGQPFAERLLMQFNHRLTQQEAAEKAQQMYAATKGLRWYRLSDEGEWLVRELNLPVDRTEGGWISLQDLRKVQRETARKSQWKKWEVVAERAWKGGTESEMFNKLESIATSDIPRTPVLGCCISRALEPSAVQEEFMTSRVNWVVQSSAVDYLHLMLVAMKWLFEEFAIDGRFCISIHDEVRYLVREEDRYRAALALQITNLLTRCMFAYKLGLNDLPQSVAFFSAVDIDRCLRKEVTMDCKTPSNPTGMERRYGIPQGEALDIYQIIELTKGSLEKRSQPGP
Procedure, shortened: as §1

calf thymus TdT = calf thymus TdT (Bos taurus, UniProt P06526); assay: Pol assay, calf TdT; assay type: biochemical; conditions: 100 and 1,000 nM PGG, Fig. 1C
Chain of calf thymus TdT (P06526 whole entry): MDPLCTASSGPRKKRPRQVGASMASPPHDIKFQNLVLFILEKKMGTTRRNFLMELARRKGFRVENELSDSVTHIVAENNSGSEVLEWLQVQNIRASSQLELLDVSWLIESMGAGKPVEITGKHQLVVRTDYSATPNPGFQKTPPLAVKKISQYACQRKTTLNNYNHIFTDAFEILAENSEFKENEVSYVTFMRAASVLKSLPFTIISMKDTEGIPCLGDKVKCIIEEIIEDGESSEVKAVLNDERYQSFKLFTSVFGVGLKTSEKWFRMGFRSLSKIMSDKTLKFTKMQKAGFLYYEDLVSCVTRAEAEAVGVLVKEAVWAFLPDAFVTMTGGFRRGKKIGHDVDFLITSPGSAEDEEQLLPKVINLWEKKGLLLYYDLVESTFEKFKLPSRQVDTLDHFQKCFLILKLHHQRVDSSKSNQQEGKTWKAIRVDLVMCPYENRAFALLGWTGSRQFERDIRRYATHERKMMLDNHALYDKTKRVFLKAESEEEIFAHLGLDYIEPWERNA
Procedure, shortened: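 TdT was assayed with oligo(dT)18 (3′-OH) primer and dTTP substrate. Test compound in sonicated DMSO was preincubated with 0.05 unit enzyme in 50 mM Tris-HCl pH 7.5, 1 mM DTT, 50% glycerol and 0.1 mM EDTA at 0 °C for 10 min. Reaction ran at 37 °C for 60 min. Remaining activity is expressed relative to no-inhibitor control.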

del-1 pol λ (133–575) = del-1 pol λ (133–575) (Homo sapiens, UniProt Q9UGP5); assay: Pol assay, del-1 pol λ mutant; assay type: biochemical; conditions: dose-response, Fig. 4B
Chain of del-1 pol λ (133–575) (Q9UGP5 133-575): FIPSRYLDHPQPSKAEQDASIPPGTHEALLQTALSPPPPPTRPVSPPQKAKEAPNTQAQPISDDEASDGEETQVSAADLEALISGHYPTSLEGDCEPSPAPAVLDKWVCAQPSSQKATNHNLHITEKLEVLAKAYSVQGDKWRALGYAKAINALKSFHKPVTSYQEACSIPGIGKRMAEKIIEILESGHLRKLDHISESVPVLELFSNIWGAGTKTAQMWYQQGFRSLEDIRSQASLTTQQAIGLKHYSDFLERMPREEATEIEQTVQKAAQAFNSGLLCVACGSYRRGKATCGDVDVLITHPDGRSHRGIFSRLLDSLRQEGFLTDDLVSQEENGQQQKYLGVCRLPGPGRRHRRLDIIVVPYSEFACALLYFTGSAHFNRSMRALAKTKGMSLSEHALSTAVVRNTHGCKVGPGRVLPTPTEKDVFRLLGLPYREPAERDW
Procedure, shortened: as §1

rice pol λ = rice pol λ (Oryza sativa subsp. japonica, UniProt Q67VC8); assay: Pol assay, rice pol λ; assay type: biochemical; conditions: supplemental Fig. S1A
Chain of rice pol λ (Q67VC8 whole entry): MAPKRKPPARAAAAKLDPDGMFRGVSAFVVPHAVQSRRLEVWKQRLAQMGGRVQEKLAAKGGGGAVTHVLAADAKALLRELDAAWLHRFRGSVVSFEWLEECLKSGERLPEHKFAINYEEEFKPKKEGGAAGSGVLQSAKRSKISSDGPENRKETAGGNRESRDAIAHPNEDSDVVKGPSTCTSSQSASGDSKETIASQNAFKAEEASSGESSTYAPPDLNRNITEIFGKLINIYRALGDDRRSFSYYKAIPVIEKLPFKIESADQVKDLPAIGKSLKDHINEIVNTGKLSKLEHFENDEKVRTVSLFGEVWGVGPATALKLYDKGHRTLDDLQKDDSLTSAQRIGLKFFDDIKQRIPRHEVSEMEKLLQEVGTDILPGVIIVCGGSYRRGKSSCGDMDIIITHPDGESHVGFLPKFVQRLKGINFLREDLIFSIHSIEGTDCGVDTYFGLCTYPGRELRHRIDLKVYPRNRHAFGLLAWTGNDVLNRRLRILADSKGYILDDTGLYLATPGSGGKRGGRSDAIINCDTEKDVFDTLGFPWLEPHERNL
Procedure, shortened: as §1

calf primase of pol α = assay: Primase assay; assay type: biochemical; conditions: highest tested concentration 1 μM, supplemental Fig. S1B
human topoisomerase I = human topoisomerase I (Homo sapiens, UniProt P11387); assay: DNA topoisomerase I assay; assay type: biochemical; conditions: highest tested concentration 1 μM, supplemental Fig. S1B
Chain of human topoisomerase I (P11387 whole entry): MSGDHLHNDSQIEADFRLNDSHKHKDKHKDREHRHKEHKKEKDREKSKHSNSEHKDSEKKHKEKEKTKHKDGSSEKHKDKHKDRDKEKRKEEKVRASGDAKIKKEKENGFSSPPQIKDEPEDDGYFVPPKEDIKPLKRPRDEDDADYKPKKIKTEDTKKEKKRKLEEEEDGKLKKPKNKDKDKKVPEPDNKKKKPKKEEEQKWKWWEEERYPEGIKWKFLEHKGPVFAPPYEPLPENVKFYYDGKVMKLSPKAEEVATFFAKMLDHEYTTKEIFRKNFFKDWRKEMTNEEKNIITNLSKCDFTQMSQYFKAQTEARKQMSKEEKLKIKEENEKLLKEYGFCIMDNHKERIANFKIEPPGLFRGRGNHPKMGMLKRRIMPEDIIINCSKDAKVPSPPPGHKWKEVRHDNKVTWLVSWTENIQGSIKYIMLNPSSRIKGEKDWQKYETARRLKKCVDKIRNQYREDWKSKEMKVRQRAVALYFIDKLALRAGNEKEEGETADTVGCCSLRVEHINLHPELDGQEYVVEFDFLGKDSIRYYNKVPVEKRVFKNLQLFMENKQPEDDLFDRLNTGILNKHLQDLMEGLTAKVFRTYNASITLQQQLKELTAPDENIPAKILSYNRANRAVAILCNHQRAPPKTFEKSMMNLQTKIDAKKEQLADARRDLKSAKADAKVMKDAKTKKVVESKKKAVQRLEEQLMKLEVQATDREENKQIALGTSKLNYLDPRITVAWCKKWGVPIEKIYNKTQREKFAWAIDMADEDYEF
Procedure, shortened: (§2)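 Topoisomerases I and II were purified from human placenta, and DNase I came from bovine pancreas. Each activity was measured in a standard assay following the supplier's specifications.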

T4 polynucleotide kinase = T4 polynucleotide kinase (Enterobacteria phage T4, UniProt P06855); assay: T4 polynucleotide kinase assay; assay type: biochemical; conditions: highest tested concentration 1 μM, supplemental Fig. S1B
Chain of T4 polynucleotide kinase (P06855 whole entry): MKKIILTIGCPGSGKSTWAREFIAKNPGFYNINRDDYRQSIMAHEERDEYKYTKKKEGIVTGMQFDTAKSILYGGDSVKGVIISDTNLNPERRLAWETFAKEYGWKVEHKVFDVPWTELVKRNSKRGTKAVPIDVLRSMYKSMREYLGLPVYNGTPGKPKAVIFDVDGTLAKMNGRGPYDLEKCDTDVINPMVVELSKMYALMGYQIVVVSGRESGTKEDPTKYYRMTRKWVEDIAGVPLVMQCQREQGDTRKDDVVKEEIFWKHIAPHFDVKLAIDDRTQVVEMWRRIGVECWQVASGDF

bovine DNase I = bovine DNase I (Bos taurus, UniProt P00639); assay: DNase I assay; assay type: biochemical; conditions: highest tested concentration 1 μM, supplemental Fig. S1B
Chain of bovine DNase I (P00639 23-282): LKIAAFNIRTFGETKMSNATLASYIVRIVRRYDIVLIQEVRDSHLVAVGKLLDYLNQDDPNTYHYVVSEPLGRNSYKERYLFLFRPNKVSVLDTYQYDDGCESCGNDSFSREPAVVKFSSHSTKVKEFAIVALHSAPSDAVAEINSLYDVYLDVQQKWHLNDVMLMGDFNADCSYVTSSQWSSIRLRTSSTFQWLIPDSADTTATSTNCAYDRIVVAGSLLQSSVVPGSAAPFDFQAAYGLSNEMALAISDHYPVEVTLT
Procedure, shortened: as §2

[1] = test system: calf thymus double-stranded DNA (dsDNA); assay: Thermal transition of DNA; assay type: binding; conditions: 15 μM compound, calf thymus dsDNA 6 μg/ml, pH 7.0
Procedure, shortened: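 Calf thymus dsDNA (6 μg/ml) in 0.1 M sodium phosphate pH 7.0 with 1% DMSO was tested with or without test compound, with ethidium bromide as intercalator control. Samples were equilibrated at 78 °C for 10 min, then raised 1 °C every 2 min. Absorbance was recorded on a spectrophotometer with a thermoelectric cell holder, and compound-only absorbance was subtracted to give Tm.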

Xanthine oxidase = conditions: read-out: IC50, Xanthine oxidase; cited from earlier work
Beta-secretase = conditions: cited from earlier work
Neutral endopeptidase = conditions: read-out: IC50, Neutral endopeptidase; cited from earlier work
HIV integrase = conditions: read-out: IC50, HIV integrase; cited from earlier work
[2] = biological target: HIV reverse transcriptase; conditions: read-out: IC50, HIV reverse transcriptase; cited from earlier work
isolated nuclei = conditions: cited from earlier work
[3] = test system: mouse Lewis lung cancer allografts; conditions: dose-dependent in the range of 4 and 20 mg/kg, syngenic mice; cited from earlier work
human PCa PC-3 cells = conditions: i.p. injection, every other day, 25 mg/kg, nude mice; cited from earlier work
[4] = test system: human DU145 prostate cancer (PCa) xenografts; conditions: cited from earlier work
[5] = unchanged at 30, 60 and 90 nM PGG

## O=C(OC[C@H]1O[C@@H](OC(=O)c2cc(O)c(O)c(O)c2)[C@H](OC(=O)c2cc(O)c(O)c(O)c2)[C@@H](OC(=O)c2cc(O)c(O)c(O)c2)[C@@H]1OC(=O)c1cc(O)c(O)c(O)c1)c1cc(O)c(O)c(O)c1 [PGG, 1,2,3,4,6-penta-O-galloyl-β-D-glucose]
Rat pol β; IC50, pol β, poly(dA)/oligo(dT)18 and dTTP, 0.05 unit enzyme
  IC50: 0.108 to 0.16 µM
Rat pol β; for the DNA template-primer
  Ki: 0.0201 µM
Rat pol β; for the dNTP substrate
  Ki: 0.0238 µM
Rat pol β; PGG 100 nM and 200 nM, supplemental Table S1
  effect of 0.05% NP-40 on the inhibitory effect on pol β: not reversed
Rat pol β; double reciprocal plots
  Mode of Inhibition, pol β, DNA template-primer: competitively; also recorded: Competitive for DNA template-primer
  Mode of Inhibition, pol β, dNTP: competitively; also recorded: Competitive for dNTP
Rat pol β; poly(rC) 50 μM, BSA 200 μg/ml
  effect of poly(rC) or BSA on the inhibitory effect on pol β: neither poly(rC) nor BSA influenced
Rat pol β; [5]
  apparent Vmax of pol β, DNA template-primer: 111 pmol/h
  apparent Vmax of pol β, dNTP substrate: 62.5 pmol/h
Human pol γ
  inhibitory activity on pol γ (family A): lower
Calf thymus TdT
  effect on TdT activity: not affected; also recorded: not sensitive
del-1 pol λ (133–575)
  inhibition of del-1 pol λ activity: dose-dependently inhibited
Rice pol λ
  effect on rice pol λ activity: not influenced
Calf primase of pol α
  effect on calf primase of pol α activity: did not suppress
Human topoisomerase I
  effect on human topoisomerase I activity: did not suppress
T4 polynucleotide kinase
  effect on T4 polynucleotide kinase activity: did not suppress
Bovine DNase I
  effect on bovine DNase I activity: did not suppress
[1]
  effect on melting temperature (Tm) / thermal transition of dsDNA: no effect
Xanthine oxidase
  IC50: 3.2 µM
Beta-secretase
  Mode of Inhibition, Beta-secretase: Non-competitive for Rh-EVNLDAEFK-Quencher
Beta-secretase; read-out: IC50, Beta-secretase
  IC50: 3.76 µM
Beta-secretase; read-out: Ki, Beta-secretase
  Ki: 5.13 µM
Neutral endopeptidase
  IC50: 12.5 µM
HIV integrase
  IC50: 13.7 µM
[2]
  IC50: > 100 µM
Isolated nuclei
  inhibition of DNA replicative synthesis compared with aphidocolin: superior efficacy
[3]
  in vivo growth of Lewis lung cancer allografts: suppresses
Human PCa PC-3 cells
  growth of PC-3 cells inoculated into the tibia: positive inhibitory efficacy
[4]; daily intra-peritoneal injection 20 mg/kg body weight, nude mice
  in vivo growth of DU145 xenografts: suppresses
[4]; mouse, in vivo
  effect on body weight: without evident adverse effect
